# Measured values taken from ChEMBL document CHEMBL1128478, “Structure-activity relationships of the potent combined endothelin-A/endothelin-B receptor antagonist Ac-DDip16-Leu-Asp-Ile-Ile-Trp21: development of endothelin-B receptor selective antagonists” (J Med Chem, 1995).
# Counter-ions that a name gives are not always drawn. Numbered stars: 1 amine (or outer) side, 2 acyl side, 3 side chain; on linkers, the order of the positions; unused ones are H or OH. Square brackets hold non-standard residues; d marks the D form. Peptide text beside a SMILES is read from it. * marks the point of attachment. Diphenylacetyl = O=C(C(c1ccccc1)c1ccccc1)*; Dip = N[C@H](C(=O)O)C(c1ccccc1)c1ccccc1; CO = O=C([*:1])[*:2]; Piv = CC(C)(C)C(=O)*; Tfa = O=C(C(F)(F)F)*; Bz = O=C(c1ccccc1)*; Ms = CS(=O)(=O)*
# Experiments:
# [1] = Relative affinities for rat endothelin B receptor and human endothelin B receptor; design: reference not given here
# [2] = target: T1, Endothelin receptor type B (Rattus norvegicus, UniProt P21451); experiment: Binding affinity against endothelin B receptor rat cerebellar membranes.
# T1 sequence (P21451 whole entry): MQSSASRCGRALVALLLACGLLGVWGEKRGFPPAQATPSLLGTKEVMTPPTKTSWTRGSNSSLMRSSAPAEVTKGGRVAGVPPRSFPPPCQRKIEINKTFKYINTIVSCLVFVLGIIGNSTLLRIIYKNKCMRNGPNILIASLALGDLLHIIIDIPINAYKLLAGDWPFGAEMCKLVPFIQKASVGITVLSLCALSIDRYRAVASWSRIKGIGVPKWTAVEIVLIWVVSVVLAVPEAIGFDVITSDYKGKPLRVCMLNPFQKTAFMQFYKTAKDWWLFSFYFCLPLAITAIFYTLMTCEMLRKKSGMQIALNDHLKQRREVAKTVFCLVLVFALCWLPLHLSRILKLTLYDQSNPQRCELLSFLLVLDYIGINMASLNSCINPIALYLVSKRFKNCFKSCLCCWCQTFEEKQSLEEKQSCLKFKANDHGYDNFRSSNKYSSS
# [3] = target: T2, Endothelin receptor type B (Homo sapiens, UniProt P24530); experiment: Binding affinity measured in CHO cells stably transfected with the human endothelin B receptor; assay type: cell-based
# T2 sequence (P24530 whole entry): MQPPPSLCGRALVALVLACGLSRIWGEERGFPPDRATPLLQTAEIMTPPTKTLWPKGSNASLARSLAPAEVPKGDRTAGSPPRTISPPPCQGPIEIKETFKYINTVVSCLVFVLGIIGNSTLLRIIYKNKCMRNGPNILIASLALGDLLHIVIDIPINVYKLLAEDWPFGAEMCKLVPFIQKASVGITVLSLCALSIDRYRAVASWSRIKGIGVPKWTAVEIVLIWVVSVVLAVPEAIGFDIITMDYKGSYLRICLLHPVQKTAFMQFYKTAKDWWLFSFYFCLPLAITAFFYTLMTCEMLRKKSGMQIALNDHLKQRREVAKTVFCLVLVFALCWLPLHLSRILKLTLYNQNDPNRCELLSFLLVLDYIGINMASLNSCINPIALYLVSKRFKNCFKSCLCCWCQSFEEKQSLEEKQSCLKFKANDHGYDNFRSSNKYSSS
# Outline: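 Membranes come from confluent CHO-K1 clones stably expressing human ETB, grown in DME/F12 with 10% FCS and G418 0.5 mg/mL. Specific binding fitted by nonlinear least squares. Triplicate points per IC50.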
# [4] = target: T1, Endothelin receptor type B; experiment: Inhibition of SRTX-6c stimulated arachidonic acid release in CHO cells expressing recombinant rat ET- B receptors
# [5] = Relative affinities against endothelin A receptor (rabbit) and endothelin B receptor (rat); design: reference not given here
# [6] = target: T1, Endothelin receptor type B; experiment: Inhibition of SRTX-6c stimulated arachidonic acid release in CHO cells expressing rat ET- B receptors
Structure (SMILES),Ratio [1],IC50 [2] [µM],IC50 [3] [µM],IC50 [4] [µM],Ratio [5],IC50 [6] [µM]
CC[C@H](C)[C@H](NC(=O)[C@H](CCC(=O)O)NC(=O)[C@H](CC(C)C)NC(=O)[C@@H](NC(C)=O)C(c1ccccc1)c1ccccc1)C(=O)N[C@H](C(=O)N[C@@H](Cc1c[nH]c2ccccc12)C(=O)O)[C@@H](C)CC (Ac-[Dip]LEIIW-OH),95,0.019,1.8,–,–,–
CC[C@H](C)[C@H](NC(=O)[C@H](Cc1ccccc1)NC(=O)[C@H](CC(=O)O)NC(=O)[C@H](CC(C)C)NC(=O)[C@@H](NC(C)=O)C(c1ccccc1)c1ccccc1)C(=O)N[C@@H](Cc1c[nH]c2ccccc12)C(=O)O (Ac-[Dip]LDFIW-OH),16,0.056,0.9,–,–,–
CC[C@H](C)[C@H](NC(=O)[C@H](CC(=O)O)NC(=O)[C@H](CC(C)C)NC(=O)[C@@H](NC(=O)NC)C(c1ccccc1)c1ccccc1)C(=O)N[C@H](C(=O)N[C@@H](Cc1c[nH]c2ccccc12)C(=O)O)[C@@H](C)CC ({NHMe-CO}-[Dip]LDIIW-OH),–,0.14,–,–,6.1,0.02
"CC[C@H](C)[C@H](NC(=O)[C@H](CCCCN)NC(=O)[C@H](CC(C)C)NC(=O)C(NC(C)=O)C(c1ccccc1)c1ccccc1)C(=O)N[C@H](C(=O)N[C@@H](Cc1c[nH]c2ccccc12)C(=O)O)[C@@H](C)CC (single isomer, unassigned)",–,–,> 10,–,–,–
CC[C@H](C)[C@H](NC(=O)[C@H](CC(=O)O)NC(=O)[C@H](CC(C)C)NC(=O)[C@@H](NC(=O)C(C)(C)C)C(c1ccccc1)c1ccccc1)C(=O)N[C@H](C(=O)N[C@@H](Cc1c[nH]c2ccccc12)C(=O)O)[C@@H](C)CC (Piv-[Dip]LDIIW-OH),–,0.4,–,–,25,0.89
CC[C@H](C)[C@H](NC(=O)[C@H](CC(=O)O)NC(=O)[C@H](CC(C)C)NC(=O)[C@@H](NC(=O)C(c1ccccc1)c1ccccc1)C(c1ccccc1)c1ccccc1)C(=O)N[C@H](C(=O)N[C@@H](Cc1c[nH]c2ccccc12)C(=O)O)[C@@H](C)CC (Diphenylacetyl-[Dip]LDIIW-OH),–,1.3,–,–,2,9.3

# More lines, now with the values ahead:
Ratio [1],IC50 [2] [µM],IC50 [3] [µM],IC50 [4] [µM],Ratio [5],IC50 [6] [µM],Structure (SMILES)
–,0.26,–,1.3,2.1,–,CC[C@H](C)[C@H](NC(=O)[C@H](CC(=O)O)NC(=O)[C@H](CC(C)C)NC(=O)[C@@H](NS(C)(=O)=O)C(c1ccccc1)c1ccccc1)C(=O)N[C@H](C(=O)N[C@@H](Cc1c[nH]c2ccccc12)C(=O)O)[C@@H](C)CC (Ms-[Dip]LDIIW-OH)
–,0.01,0.59,–,–,–,CC[C@H](C)[C@H](NC(=O)[C@H](CC(=O)O)NC(=O)[C@H](CCCNC(=N)N)NC(=O)[C@H](NC(C)=O)C(c1ccccc1)c1ccccc1)C(=O)N[C@H](C(=O)N[C@@H](Cc1c[nH]c2ccccc12)C(=O)O)[C@@H](C)CC
59,–,–,–,–,–,CC[C@H](C)[C@H](NC(=O)[C@H](CC(=O)O)NC(=O)[C@H](CCCNC(=N)N)NC(=O)[C@@H](NC(C)=O)C(c1ccccc1)c1ccccc1)C(=O)N[C@H](C(=O)N[C@@H](Cc1c[nH]c2ccccc12)C(=O)O)[C@@H](C)CC
17,0.06,> 1.6,–,–,–,CC[C@H](C)[C@H](NC(=O)[C@H](Cc1ccccc1)NC(=O)[C@H](CC(C)C)NC(=O)[C@@H](NC(C)=O)C(c1ccccc1)c1ccccc1)C(=O)N[C@H](C(=O)N[C@@H](Cc1c[nH]c2ccccc12)C(=O)O)[C@@H](C)CC (Ac-[Dip]LFIIW-OH)
147,0.03,4.4,–,210,0.29,CC[C@H](C)[C@H](NC(=O)[C@H](CC(=O)O)NC(=O)[C@H](CC(C)C)NC(=O)[C@@H](NC(=O)c1ccccc1)C(c1ccccc1)c1ccccc1)C(=O)N[C@H](C(=O)N[C@@H](Cc1c[nH]c2ccccc12)C(=O)O)[C@@H](C)CC (Bz-[Dip]LDIIW-OH)
–,0.6,–,–,0.42,0.29,CC[C@H](C)[C@H](NC(=O)[C@H](CC(=O)O)NC(=O)[C@H](CC(C)C)NC(=O)[C@@H](NC(=O)C(F)(F)F)C(c1ccccc1)c1ccccc1)C(=O)N[C@H](C(=O)N[C@@H](Cc1c[nH]c2ccccc12)C(=O)O)[C@@H](C)CC (Tfa-[Dip]LDIIW-OH)
